Screening data (PubChem BioAssay)
This is a sample that favours compounds with a hit; in the whole collection about 1.1% have one here.
Furin inhibitor: inhibitors of human furin | 0.061% of 220,000 active | inhibition, % at 20 µM or 30 µM | P09958 | purified furin, fluorogenic substrate cleavage; in the data active = inhibition above about 25%
Thrombin inh: blocks human thrombin protease activity. inhibition, % at 5 µM. alpha-thrombin, Boc-VPR-AMC fluorogenic substrate cleavage. 0.26% of 220,000 active. P00734. AID 1046;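 active = inhibition at or above 40%; inactive = inhibition below 40%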
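Test system: human alpha-thrombin protein / Dosing: one concentration per compound, 5 µM, with 0.2% DMSO / Medium: pH 7.5 Tris-saline with Tween 20 / Benchmarks: no-compound enzyme wells and no-enzyme blanks / Read-out basis: percent inhibition of thrombin substrate cleavage / Timing: reaction at room temperature / Measured by: fluorescence, ex 355 nm, em 460 nm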
FXIa inh: inhibitors of human coagulation factor XIa; inhibition, % at 5 µM; P03951; 0.14% of 220,000 active; purified FXIa, Boc-Glu-Ala-Arg-AMC fluorogenic substrate;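 active = inhibition of at least 40%; inactive = inhibition below 40%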;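 note: fluorescence of freed AMC excited at 355 nm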
FXIIa inh: blocks human coagulation factor XIIa protease activity; AID 800; 0.3% of 220,000 active; P00748; purified FXIIa, Boc-QGR-AMC fluorogenic substrate, 2 h; inhibition, % at 5 µM; in the data active = inhibition above about 40%
hK5 inh: inhibitors of human kallikrein 5; 0.59% of 210,000 active; recombinant hK5, fluorogenic AMC substrate cleavage; inhibition, % at 5 µM;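 active = inhibition of 40% or more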
Target sequence (Q9Y337 67-293 limits assumed): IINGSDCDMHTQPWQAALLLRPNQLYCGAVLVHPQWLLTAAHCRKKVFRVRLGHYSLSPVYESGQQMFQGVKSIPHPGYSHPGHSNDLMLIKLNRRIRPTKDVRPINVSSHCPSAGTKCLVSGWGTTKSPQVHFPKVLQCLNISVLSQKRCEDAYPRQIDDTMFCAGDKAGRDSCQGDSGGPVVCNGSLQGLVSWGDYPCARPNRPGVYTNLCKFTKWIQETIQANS
A number is an active result; n = inactive; x = no result given.

SMILES	Furin inhibitor	Thrombin inh	FXIa inh	FXIIa inh	hK5 inh
Cn1c(NC(=O)/C=C\c2ccccc2)cc(=O)n(C)c1=O	n	n	n	n	n
O=C(Nc1nc(-c2ccccc2)cs1)c1ccc(S(=O)(=O)N2CCc3ccccc32)cc1	n	n	59	n	n
O=C(CSc1ncccn1)N/N=C/c1cccc(OC2CSC2)c1	n	n	68	n	n
COc1cc(CCN2C(=O)N[C@@H](CCc3ccccc3)C(C(C)=O)=C2C)cc(OC)c1OC	n	n	n	n	n
COC(=O)C(C(=O)NCC1CCCO1)C1CCCCCC1 (stereo unspecified)	n	n	n	n	n
CCC(=O)N/C(=N/c1nc(C)cc(C)n1)Nc1ccc(OC)cc1	n	51	n	n	n
O=C1OCC2OC(O)C(O)C(O)C2OC(=O)c2cc(O)c(O)c(O)c2-c2c(O)c(O)c3oc(=O)c4c(c(O)c(O)c5oc(=O)c2c3c54)-c2c1cc(O)c(O)c2O (stereo unspecified)	n	n	59.1	n	n
COc1ccc(C(=O)Nc2ccccc2C(=O)O)cc1Cl	n	n	n	n	47
Cc1cc(/C=C(\C#N)C(=O)NCc2ccco2)c(C)n1-c1ccc(C(=O)O)cc1	n	n	n	n	n
N#CCc1ccc(NS(=O)(=O)c2ccc(C3CCCCC3)cc2)cc1	n	n	n	n	n
COc1cc([N+](=O)[O-])cc2sc(NC(C)=O)nc12	n	n	60	n	n
COc1ccc(-c2ccc(C#N)c(SCC(=O)NCCc3ccccc3)n2)cc1OC	n	56.0	n	n	n
O=C(Nn1c(-c2ccccc2)nc2ccccc2c1=O)c1cccs1	n	n	n	n	n
CC(C)N1CC(O)=C(c2nc3ccccc3[nH]2)C1=N	n	n	n	n	n
O=C(NCc1ccccn1)C(C(=O)c1cccc([N+](=O)[O-])c1)n1cc(Cl)ccc1=O (stereo unspecified)	n	n	n	n	n
O=C(CN1C(=O)/C(=C\c2cccc(Cl)c2)Oc2ccccc21)N1CCN(c2ccccn2)CC1	n	n	n	n	n
Cc1ccc(NC2=NCC(=O)N2C2CCCC2)c(C)c1	n	n	n	n	112.0
Cc1cc(C(=O)C[N+]2(C)CCOCC2)c(C)n1-c1ccc(Br)cc1	n	n	n	n	n
NC1=NC(=O)/C(=C\C=C\c2ccccc2)S1	n	n	n	n	55
COc1ccc([N+](=O)[O-])cc1NC(=O)CC1SC(=Nc2cccc(C)c2C)N(/N=C/c2cccc(OC)c2OC)C1=O (stereo unspecified)	n	n	102	n	n
Cc1ccc2c(c1)C(O)(CC(=O)c1ccc3c(c1)OCO3)C(=O)N2 (stereo unspecified)	n	n	n	n	n
COc1ccc(-c2nnc(NC(=O)Cc3ccccc3)s2)c(OC)c1	n	n	n	n	51.8
COc1ccc(NS(=O)(=O)c2cccc(C(=O)OCC(=O)Nc3cc(C)on3)c2)cc1	n	n	n	n	n
O=C(Nc1ccccc1C(=O)NCc1ccco1)c1ccccc1	n	n	n	n	n
COc1cccc(-c2csc(N3CCN(C(=S)Nc4ccccc4)CC3)n2)c1	n	n	n	n	112
SMILES	Furin inhibitor	Thrombin inh	FXIa inh	FXIIa inh	hK5 inh
Cc1ccc(NS(=O)(=O)c2ccc(C(=O)OCC(=O)Nc3cc(C)on3)cc2)cc1	n	n	101.9	n	48.0
O=[N+]([O-])c1ccc(N2CCCCC2)cc1	n	n	n	n	40
O=c1[nH]c2ccccc2nc1-c1ccc(Cl)cc1	n	n	n	n	n
Cc1cc(C)n2nc(Cc3ccccc3)nc2n1	n	n	n	n	n
CN(C)c1ccc(C(=S)N2CCOCC2)cc1	n	n	n	45	n
CCOC(=O)CSc1nnnn1-c1cccc2ccccc12	n	n	n	n	56.9
O=C(Cc1ncc(C(F)(F)F)cc1Cl)NCCc1ccccc1	n	n	n	n	n
Cc1nonc1C(=O)N/N=C/c1ccc(O)cc1O	n	n	n	n	n
Cc1ccc(NC(=O)Cc2ncc(C(F)(F)F)cc2Cl)cc1Cl	n	n	n	n	57
Cc1ccc(S(=O)(=O)N2CCN(Cc3ccccc3C(F)(F)F)CC2)cc1	n	n	n	n	n
c1ccc(Cn2c[n+](Cc3ccccc3)cn2)cc1	n	n	n	n	n
CCCN1CCC(NCc2cn(C)nc2-c2ccc(Oc3ccccc3)cc2)CC1	n	n	n	n	45.0
Cc1ccc(C)c(C(=O)c2c(C)nc3sccn23)c1	n	n	n	n	44
Cc1ccc(C)c(S(=O)(=O)N2CCN(CC(=O)NC(=O)NCc3ccco3)CC2)c1	n	n	n	n	n
COc1ccc(C(=O)c2oc3ccccc3c2N)cc1	n	n	n	n	n
Oc1ccc2ccccc2c1C=NC12CN3CCN(CN(C3)C1)C2	n	n	n	n	44
